Data reported in ChEMBL document CHEMBL4837193 (Eur J Med Chem, 2021).

How the values were obtained:
HeLa = assay: Antiproliferative activity against human HeLa cells assessed as cell growth inhibition after 48 hrs by MTT assay; format: functional, cell-based
In short: (§1)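 Cells grown at 37 °C with CO2 in RPMI-1640 or DMEM plus 10% FBS. Seeded at 2 × 10³ per well, attached 24 h, then medium changed. Compound exposure 48 h at 37 °C, DMSO 0.1% as vehicle. MTT added and incubated a further 4 h. Crystals dissolved, absorbance read at 570 nm. IC50 from curve fitting, mean ± SD of three independent experiments.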

T47D = assay: Antiproliferative activity against human T47D cells assessed as cell growth inhibition after 48 hrs by MTT assay; format: functional, cell-based
HepG2 = assay: Antiproliferative activity against human HepG2 cells assessed as cell growth inhibition after 48 hrs by MTT assay; format: functional, cell-based; details: HepG2, 48 h; in short: as §1
HEK293 = assay: Antiproliferative activity against human HEK293 cells assessed as cell growth inhibition after 48 hrs by MTT assay; format: cell-based; details: HEK293, 48 h; in short: as §1
HT-29 = assay: Antiproliferative activity against human HT29 cells assessed as cell growth inhibition after 48 hrs by MTT assay; format: functional, cell-based; details: HT-29, 48 h
HCT-116 = assay: Antiproliferative activity against human HCT-116 cells assessed as cell growth inhibition after 48 hrs by MTT assay; format: functional, cell-based; details: HCT-116, 48 h; in short: as §1
A549 = assay: Antiproliferative activity against human A549 cells assessed as cell growth inhibition after 48 hrs by MTT assay; format: functional, cell-based; details: A549, 48 h; in short: as §1
Tubulin (Homo sapiens) = Tubulin (Homo sapiens) (UniProt P68371+Q9H4B7+P0DPH7+P68366+Q13509+Q71U36+P04350+Q3ZCM7+P07437+P68363+Q9BQE3+Q6PEY2+Q13885+Q9BVA1+Q9BUF5); assay: Inhibition of tubulin polymerization (unknown origin) at 10 uM measured after 30 mins every 1 min for 20 mins by spectrophotometric method; format: protein-complex assay
In short: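 Tubulin at 2 mg/mL in PEM buffer (100 mM PIPES pH 6.9, 1 mM MgCl2, 1 mM EGTA, 5% glycerol) preincubated on ice with compound or DMSO, then GTP added. After 0.5 h, A340 read every 1 min for 20 min at 37 °C. Plateau values used. Single-point inhibition at 10 µM; IC50 is the concentration halving polymerization at 20 min, mean ± SD of three experiments.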

Row | IC50 (HeLa) [µM] | SMILES | other results
1 | > 30 | COc1cc(-c2nc3nccc(-c4cccnc4)n3n2)cc(OC)c1OC | 
2 | 28.6 | COc1cc(-c2nc3nccc(-c4cccc5ccccc45)n3n2)cc(OC)c1OC | 
3 | > 30 | COc1cc(-c2nc3nccc(-c4cc(Cl)c(NC(C)=O)c(Cl)c4)n3n2)cc(OC)c1OC | 
4 |  | COc1ccc(/C=C\c2cc(OC)c(OC)c(OC)c2)cc1O [COMBRETASTATIN A4] | IC50 (T47D): 0.027 µM; IC50 (HepG2): 5.29 µM
5 | 29.9 | COc1cc(-c2nc3nccc(-c4ccc(N)cc4)n3n2)cc(OC)c1OC | 
6 | > 30 | COc1cc(-c2nc3nccc(-c4ccc(Cl)c(Cl)c4)n3n2)cc(OC)c1OC | 
7 | > 30 | COc1cc(-c2nc3nccc(-c4ccco4)n3n2)cc(OC)c1OC | 
8 | 0.9 | COc1ccc(-c2nc3nccc(-c4cc(OC)c(OC)c(OC)c4)n3n2)cc1 | 
9 | > 30 | COc1ccc(-c2ccnc3nc(-c4cc(OC)c(OC)c(OC)c4)nn23)cc1[N+](=O)[O-] | 
10 | > 30 | COc1cc(-c2nc3nccc(-c4ccc(C(F)(F)F)cc4)n3n2)cc(OC)c1OC | 
11 | > 30 | COc1cc(-c2ccnc3nc(-c4ccc(C)cc4)nn23)cc(OC)c1OC | 
12 | > 30 | COc1ccc(-c2ccnc3nc(-c4cc(OC)c(OC)c(OC)c4)nn23)cc1 | 
13 | 0.28 | COc1ccc(-c2nc3nccc(-c4cc(OC)c(OC)c(OC)c4)n3n2)cc1NC(C)=O | IC50 (HEK293): 82.1 µM; IC50 (T47D): 5.67 µM; IC50 (HT-29): 1.66 µM; IC50 (HCT-116): 22.4 µM; IC50 (A549): 34.6 µM; IC50 (HepG2): > 100 µM; inhibition (Tubulin (Homo sapiens)): 16%
14 | > 30 | COc1ccc(-c2ccnc3nc(-c4cc(OC)c(OC)c(OC)c4)nn23)cc1Cl | 
